# Screening results from PubChem.
# Shown are actives, neighbours in structure and some others; about 1.5% of the full set was active somewhere.
# LANA DNA inh: inhibitors of KSHV C-LANA binding to DNA, primary screen, biochemical, fluorescence polarization, FAM-LBS DNA, MBP-C-LANA, single point. Kaposi's sarcoma herpesvirus LANA C-terminal domain (residues 932-1162) DNA binding. inhibition, % at 9 µM. hit rate 0.078% among 340,000;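 active means highest replicate inhibition at or above 60% at 9 µM, even if other replicates fall short; inactive means all replicates below 60% inhibition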;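 further: 0% = neutral control wells and 100% = 4 µM acridine orange control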
# LANA-H2B inh: blockers of LANA interaction with H2A/H2B – biochemical, FP readout, HTS, primary screen; Protein LANA1 (Human herpesvirus 8 type P (isolate GK18)), Q9QR71; cell-free LANA-H2A/H2B peptide, fluorescence polarization; inhibition, % (concentration not given with the values); hit rate 0.6% among 320,000; in the data active means inhibition mostly above about 10%, no sharp cut-off; inactive means mostly below about 6.7%
# CAL PDZ FP-1: CAL PDZ peptide-binding inhibitors, primary screen, biochemical, fluorescence polarization, Cer-tagged CAL PDZ, HTS; Golgi-associated PDZ and coiled-coil motif-containing protein (Homo sapiens), Q9HD26; purified CAL PDZ, TMR-peptide fluorescence polarization, 1 h; inhibition, % at 20 µM; hit rate 0.02% among 330,000;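 active means highest replicate inhibition of at least 40%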;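 further: plate controls were DMSO neutral control wells for no effect and unlabeled competitor peptide control wells for full effect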
#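 System: tagged CAL PDZ domain. Schedule: 1 h room-temperature incubation prior to read. Signal: fluorescence polarization (mP). Measure: percent inhibition from loss of millipolarization.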
# CaV13 FRET inh: Disruptors of the CACNA1D IQ motif to Ca2+-dependent inactivation inhibitor domain association, primary screening, Förster resonance energy transfer in intact living …; HEK cells, CFP/YFP FRET ICDI-IQ, plate reader, 10 min; percent FRET-ratio fall versus neutral wells; hit rate 0.098% among 340,000; inhibition, % at 12.3 µM;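 active means mean replicate inhibition of at least 30% and at least 1% of replicates passing that level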;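 further: 0% = median of the neutral control wells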
# Keap1 Nrf2 FP: Keap1-Nrf2 protein-protein interaction inhibitors, primary screen, biochemical, fluorescence polarization, single point; Kelch-like ECH-associated protein 1 (Homo sapiens), Q14145; Keap1 Kelch-Nrf2 peptide fluorescence polarization, 1536-well; inhibition, % at 9.4 µM; hit rate 0.15% among 340,000; AID 504523, 2011; in the data active means inhibition above about 12%;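 further: human Keap1 Kelch domain with fluorescein labeled Nrf2 9mer peptide probe; 0% = neutral control wells and 100% = peptide positive control; higher means more block of Keap1 binding to Nrf2 peptide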
# CAL PDZ FP-2: untagged CAL PDZ binding inhibitors, primary screen, biochemical, fluorescence polarization, HTS | Golgi-associated PDZ and coiled-coil motif-containing protein (Homo sapiens), Q9HD26 | purified CAL PDZ, TMR-peptide fluorescence polarization, 1 h | inhibition, % at 24.9 µM | hit rate 0.92% among 300,000 | AID 602252, 2012;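 active means mean inhibition of at least 30% with at least half of replicates also reaching 30%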;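 further: 0% = DMSO neutral control and 100% = excess unlabeled competitor peptide PRC23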
# Starred values were filed as active, the others as inactive; . = no result shown.
SMILES,LANA DNA inh,LANA-H2B inh,CAL PDZ FP-1,CaV13 FRET inh,Keap1 Nrf2 FP,CAL PDZ FP-2
COCCCNC(=O)C[C@H]1C[C@@]2(C(=O)OC)C(=C[C@H](COCc3ccccc3)O[C@@H]2C)N(Cc2ccc3c(c2)OCO3)C1=O,.,.,.,-7,.,.
Cc1ccc(S(=O)(=O)/N=c2\ccc(Cl)cn2C(F)F)cc1,-2,17*,0,-6,-3,1
CN(C(=O)COC(=O)C1=COCCO1)C1(C#N)CCCCC1,2,-1,0,-6,-5,8
O=C(C1CCN(S(=O)(=O)c2cnc[nH]2)CC1)N1CCN(c2ccc([N+](=O)[O-])cc2)CC1,1,0,-1,-2,2,49*
C=CCn1c(SCC)nc(O)cc1=O,2,-8,0,-6,-5,-6
CCCCOc1ncnc2c1[nH]c1ccc(C)cc12,.,1,.,-5,.,.
CCc1ccccc1N(CC(=O)O)S(C)(=O)=O,0,-1,.,-4,-2,43*
CN1OC[C@@H]2CN(C(=O)c3ccc([N+](=O)[O-])cc3)[C@H](c3ccccc3Br)C[C@@H]21,.,.,.,-3,.,.
CON(C)C(=O)[C@H]1C[C@@H]2[C@H](C[C@@H](c3ccccc3)[C@H]1C)N(c1ccc(F)cc1)C(=O)N2CCCOc1ccccc1,.,.,.,-4,.,.
Cc1ccc(Cl)cc1NC(=O)OCCN(C)C(=O)Nc1cc(Cl)ccc1C,.,.,.,-5,.,.
CC(=O)Oc1ccc(N2C(=O)C3C(C2=O)C2C=CC3C23CC3)cc1[N+](=O)[O-] (centres undefined),-1,11*,-3,-4,3,-1
CC(=O)NC(=S)Nc1ccc(N2CCOCC2)c(S(=O)(=O)Nc2cc(Cl)ccc2Cl)c1,0,-2,-1,-21,-5,64*
CC(=O)N1CCN(CC(=O)Nc2cc(S(=O)(=O)N3CCOCC3)ccc2C)CC1,1,3,0,-2,-4,4
Cc1oc(-c2cccs2)nc1CN1CCC(CO)(CCOc2ccccc2)CC1,0,13*,-1,-5,-1,2
CCN1CCN(S(=O)(=O)CC2(C)C3CCC2(C)C(=O)C3Br)CC1 (centres undefined),-2,2,0,-13,-1,41*
COc1cccc(-c2cc(C(=O)Nc3ccn(Cc4ccc(C)cc4)n3)no2)c1,-3,-1,.,-2,2,38*
Cc1ccc(C)n1-c1ccccc1N,.,1,.,.,.,.
CC(=O)c1cccc(-c2ccnc3c2CC(C(=O)NCC2CCOCC2)O3)c1 (centres undefined),.,.,.,-30,.,.
COc1ccc(/C(N)=N/OC(=O)N2CCOCC2)cc1,0,14*,-3,-7,-1,2
CCOC(=O)c1c(NC(=O)C2CCCCC2)sc2c1CCN(CC)C2,-2,5,-1,-7,-6,45*
CC(Sc1ccc(S(=O)(=O)N2CCN(C)CC2)cn1)C(=O)Nc1cccc(Cl)c1Cl (centres undefined),-1,.,0,-2,-1,.
Cn1c(N)c(C(=O)COC(=O)/C=C/c2ccc(Cl)cc2Cl)c(=O)n(C)c1=O,.,-4,.,-5,.,.
O=C(N/N=C/c1ccc(OCC(=O)N2CCCC2)cc1)C(=O)NC1CC1,-1,26*,-2,-7,3,-3
CC(C)C(c1nnnn1C1CCCC1)N1CCC(C(N)=O)CC1 (centres undefined),-1,-3,-3,-4,3,12
CCCc1cc(=O)oc2c3c(cc(OCC(=O)N4CCC[C@H]4C(=O)O)c12)OC(C)(C)CC3,0,-1,0,.,-8,43*
SMILES,LANA DNA inh,LANA-H2B inh,CAL PDZ FP-1,CaV13 FRET inh,Keap1 Nrf2 FP,CAL PDZ FP-2
C[C@H](CO)N1C[C@H](C)[C@@H](CN(C)C(=O)Nc2ccc3c(c2)OCO3)OCc2cn(nn2)CCCC1=O,.,.,.,-5,.,.
COc1cc(C(=O)NNC(=O)NC2CCCCC2)cc(OC)c1OC,-1,14*,-1,.,2,3
O=C(NCCC(=O)N1CCCC1)c1ccccc1Cl,0,6,0,-6,-4,39*
O=C(Nc1ccccc1C(=O)Nc1ccccn1)c1ccc([N+](=O)[O-])cc1,0,-4,0,-7,-1,43*
O=C(N=C1SC2CS(=O)(=O)CC2N1c1cccc(F)c1)C1CC1 (centres undefined),-1,10,1,-4,-3,62*
CC(C)c1ccc(NC(=O)Nc2nc(C(N)c3ccccc3Cl)cs2)cc1 (centres undefined),.,.,.,-4,.,.
O=C(O)c1cn[nH]c1-c1cccc([N+](=O)[O-])c1,11,-1,-5,4,0,61*
Cc1cc2ncc(S(C)(=O)=O)c(N)n2n1,-3,-2,-1,-7,2,56*
COCCN(CCOC)C(=O)c1ccc(NS(=O)(=O)c2ccc3[nH]c(=O)[nH]c3c2)cc1,0,33*,0,-6,0,-2
CC(C)C1CC(=O)NC(SCC(=O)Nc2ccc(Br)cc2)=C1C#N (centres undefined),1,-5,0,-2,3,57*
COc1ccc(N/C=C/C(=O)c2ccc(Cl)cc2)cc1,3,33*,-1,-9,0,1
COc1cc(SC)ccc1C(=O)OC(C)C(=O)Nc1ccc(NC(C)=O)cc1 (centres undefined),0,7,-1,-5,-1,56*
Nc1nc(Nc2ccccc2)nc(NCc2ccccc2)c1[N+](=O)[O-],-1,4,-1,-14,4,-7
CC(C)CCn1c(N2CCCC2)nc2c1c(=O)[nH]c(=O)n2C,1,-8,0,1,-2,-1
COc1ccc(CCC(=O)Nc2ccc(S(=O)(=O)N3CCCC3)cc2)cc1OC,-1,-1,0,-6,-1,-5
COC(=O)C1=C(C)N(Cc2ccc(C(F)(F)F)cc2)C(=NCc2ccccc2C(F)(F)F)NC1c1ccccc1 (centres undefined),.,.,.,-4,.,.
